From ChEMBL document CHEMBL5712908, “A genome-wide RNAi screen reveals essential therapeutic targets of breast cancer stem cells” (2019)
The source made the active and inactive calls. No cut-off for these calls is given here.

How the values were obtained:
[1] = molecular target: Histone acetyltransferase p300 (Homo sapiens) (UniProt Q09472); experiment: Inhibition of EP300 in human SUM149 cells assessed as K-score by measuring ALDHbr cells by LSR2 cytometer; assay type: cell-based
Procedure, shortened: (§1)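 Breast cancer lines exposed continuously for 72 h in adherent culture to a range of doses centred on the MTS-derived IC50 (72 h MTS, absorbance 540 nm). ALDHbr fraction measured by ALDEFLUOR flow cytometry (LSR2) with DEAB control. K-score = linear regression coefficient between untreated condition and the log10 dose at which ALDHbr proportion changes by 50% versus control.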

[2] = molecular target: Histone acetyltransferase p300 (Homo sapiens) (UniProt Q09472); experiment: Inhibition of EP300 in human MDA-MB-436 cells assessed as K-score by measuring ALDHbr cells by LSR2 cytometer; assay type: cell-based; procedure, shortened: as §1
[3] = molecular target: Histone acetyltransferase p300 (Homo sapiens) (UniProt Q09472); experiment: Inhibition of EP300 in human S68 cells assessed as K-score by measuring ALDHbr cells by LSR2 cytometer; assay type: cell-based; procedure, shortened: as §1
[4] = molecular target: Histone acetyltransferase p300 (Homo sapiens) (UniProt Q09472); experiment: Inhibition of EP300 in human BrCa-MZ-01 cells assessed as K-score by measuring ALDHbr cells by LSR2 cytometer; assay type: cell-based; procedure, shortened: as §1
[5] = molecular target: Histone acetyltransferase p300 (Homo sapiens) (UniProt Q09472); experiment: Inhibition of EP300 in human SUM159 cells assessed as K-score by measuring ALDHbr cells by LSR2 cytometer; assay type: cell-based; procedure, shortened: as §1
SUM-159-PT [6] = experiment: Anticancer activity against human SUM159 cells assessed as decrease in primary tumor sphere formation incubated for 72 hrs by Extreme limiting dilution analysis; assay type: functional, cell-based
Procedure, shortened: (§2)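 Cells drug-treated in adherent culture for 72 h, then plated as single cells in ultra-low attachment 96-well plates in serum-free mammary epithelium basal medium. Plating at 25/10/5/3/2/1 cells per well, 18–36 wells per condition. Wells with ≥1 sphere after 10 days scored positive. Secondary spheres were made by dissociating primary spheres. Frequency by ELDA; n = 4; pairwise chi-square test.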

SUM-159-PT [7] = experiment: Anticancer activity against human SUM159 cells assessed as decrease in secondary tumor sphere formation incubated for 72 hrs by Extreme limiting dilution analysis; assay type: functional, cell-based; procedure, shortened: as §2
[8] = molecular target: T1, Double-stranded RNA-specific editase 1 (Homo sapiens) (UniProt P78563); experiment: Inhibition of ADARB1 in human SUM159 cells assessed as K-score by measuring ALDHbr cells by LSR2 cytometer; assay type: cell-based; procedure, shortened: as §1
T1 sequence (whole entry): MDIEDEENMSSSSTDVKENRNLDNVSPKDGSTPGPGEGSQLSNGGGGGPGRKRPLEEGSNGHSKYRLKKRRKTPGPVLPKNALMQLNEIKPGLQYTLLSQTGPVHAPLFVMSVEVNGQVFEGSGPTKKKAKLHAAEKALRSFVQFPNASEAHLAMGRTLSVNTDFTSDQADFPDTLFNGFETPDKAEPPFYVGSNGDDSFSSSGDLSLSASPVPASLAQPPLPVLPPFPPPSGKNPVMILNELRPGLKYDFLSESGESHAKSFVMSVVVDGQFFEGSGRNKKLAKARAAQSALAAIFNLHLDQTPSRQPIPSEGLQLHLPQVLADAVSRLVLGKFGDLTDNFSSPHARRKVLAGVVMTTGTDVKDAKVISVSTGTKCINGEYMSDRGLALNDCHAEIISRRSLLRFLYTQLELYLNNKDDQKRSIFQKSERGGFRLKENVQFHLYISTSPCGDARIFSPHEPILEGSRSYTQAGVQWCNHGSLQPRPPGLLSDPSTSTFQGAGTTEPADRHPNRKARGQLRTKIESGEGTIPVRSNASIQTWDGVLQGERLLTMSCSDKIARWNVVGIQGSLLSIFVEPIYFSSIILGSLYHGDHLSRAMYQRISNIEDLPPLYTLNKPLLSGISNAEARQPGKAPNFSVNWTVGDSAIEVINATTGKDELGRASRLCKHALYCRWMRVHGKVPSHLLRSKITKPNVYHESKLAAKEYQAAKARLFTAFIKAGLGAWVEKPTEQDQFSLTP

[9] = molecular target: T1, Double-stranded RNA-specific editase 1 (Homo sapiens); experiment: Inhibition of ADARB1 in human S68 cells assessed as K-score by measuring ALDHbr cells by LSR2 cytometer; assay type: cell-based; procedure, shortened: as §1
[10] = molecular target: T1, Double-stranded RNA-specific editase 1 (Homo sapiens); experiment: Inhibition of ADARB1 in human SUM149 cells assessed as K-score by measuring ALDHbr cells by LSR2 cytometer; assay type: cell-based; procedure, shortened: as §1
[11] = molecular target: T1, Double-stranded RNA-specific editase 1 (Homo sapiens); experiment: Inhibition of ADARB1 in human MDA-MB-436 cells assessed as K-score by measuring ALDHbr cells by LSR2 cytometer; assay type: cell-based; procedure, shortened: as §1
[12] = molecular target: T1, Double-stranded RNA-specific editase 1 (Homo sapiens); experiment: Inhibition of ADARB1 in human BrCa-MZ-01cells assessed as K-score by measuring ALDHbr cells by LSR2 cytometer; assay type: cell-based; procedure, shortened: as §1
[13] = Antitumor activity against human S68 cells assessed as K-score by measuring ALDHbr cells by LSR2 cytometer; assay type: functional
Procedure, shortened: (§3)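 Cell lines exposed for 72 h in adherent culture to a range of concentrations centred on the MTS-derived IC50. ALDHbr proportion measured by ALDEFLUOR flow cytometry (LSR2). K-score is the linear regression coefficient, on log10-transformed doses, between the untreated condition and the dose predicted to give a 50% decrease or increase in ALDHbr proportion versus control.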

SUM149PT = experiment: Antitumor activity against human SUM149 cells assessed as K-score by measuring ALDHbr cells by LSR2 cytometer; assay type: functional; procedure, shortened: as §3
SUM-159-PT [14] = experiment: Antitumor activity against human SUM159 cells assessed as K-score by measuring ALDHbr cells by LSR2 cytometer; assay type: functional; procedure, shortened: as §3
[15] = Antitumor activity against human BrCa-MZ-01 cells assessed as K-score by measuring ALDHbr cells by LSR2 cytometer; assay type: functional; procedure, shortened: as §3
MDA-MB-436 = experiment: Antitumor activity against human MDA-MB-436 cells assessed as K-score by measuring ALDHbr cells by LSR2 cytometer; assay type: functional; procedure, shortened: as §3
Proteasome [16] = experiment: Inhibition of proteasome in human SUM149 cells assessed as K-score by measuring ALDHbr cells by LSR2 cytometer; details: condition breast cancer; procedure, shortened: as §1
Proteasome [17] = experiment: Inhibition of proteasome in human MDA-MB-436 cells assessed as K-score by measuring ALDHbr cells by LSR2 cytometer; details: condition breast cancer; procedure, shortened: as §1
Proteasome [18] = experiment: Inhibition of proteasome in human BrCa-MZ-01 cells assessed as K-score by measuring ALDHbr cells by LSR2 cytometer; details: condition breast cancer; procedure, shortened: as §1
Proteasome [19] = experiment: Inhibition of proteasome in human S68 cells assessed as K-score by measuring ALDHbr cells by LSR2 cytometer; details: condition breast cancer; procedure, shortened: as §1
Proteasome [20] = experiment: Inhibition of proteasome in human SUM159 cells assessed as K-score by measuring ALDHbr cells by LSR2 cytometer; details: condition breast cancer; procedure, shortened: as §1

Histone acetyltransferase p300 (Homo sapiens), sequence (Q09472 whole entry): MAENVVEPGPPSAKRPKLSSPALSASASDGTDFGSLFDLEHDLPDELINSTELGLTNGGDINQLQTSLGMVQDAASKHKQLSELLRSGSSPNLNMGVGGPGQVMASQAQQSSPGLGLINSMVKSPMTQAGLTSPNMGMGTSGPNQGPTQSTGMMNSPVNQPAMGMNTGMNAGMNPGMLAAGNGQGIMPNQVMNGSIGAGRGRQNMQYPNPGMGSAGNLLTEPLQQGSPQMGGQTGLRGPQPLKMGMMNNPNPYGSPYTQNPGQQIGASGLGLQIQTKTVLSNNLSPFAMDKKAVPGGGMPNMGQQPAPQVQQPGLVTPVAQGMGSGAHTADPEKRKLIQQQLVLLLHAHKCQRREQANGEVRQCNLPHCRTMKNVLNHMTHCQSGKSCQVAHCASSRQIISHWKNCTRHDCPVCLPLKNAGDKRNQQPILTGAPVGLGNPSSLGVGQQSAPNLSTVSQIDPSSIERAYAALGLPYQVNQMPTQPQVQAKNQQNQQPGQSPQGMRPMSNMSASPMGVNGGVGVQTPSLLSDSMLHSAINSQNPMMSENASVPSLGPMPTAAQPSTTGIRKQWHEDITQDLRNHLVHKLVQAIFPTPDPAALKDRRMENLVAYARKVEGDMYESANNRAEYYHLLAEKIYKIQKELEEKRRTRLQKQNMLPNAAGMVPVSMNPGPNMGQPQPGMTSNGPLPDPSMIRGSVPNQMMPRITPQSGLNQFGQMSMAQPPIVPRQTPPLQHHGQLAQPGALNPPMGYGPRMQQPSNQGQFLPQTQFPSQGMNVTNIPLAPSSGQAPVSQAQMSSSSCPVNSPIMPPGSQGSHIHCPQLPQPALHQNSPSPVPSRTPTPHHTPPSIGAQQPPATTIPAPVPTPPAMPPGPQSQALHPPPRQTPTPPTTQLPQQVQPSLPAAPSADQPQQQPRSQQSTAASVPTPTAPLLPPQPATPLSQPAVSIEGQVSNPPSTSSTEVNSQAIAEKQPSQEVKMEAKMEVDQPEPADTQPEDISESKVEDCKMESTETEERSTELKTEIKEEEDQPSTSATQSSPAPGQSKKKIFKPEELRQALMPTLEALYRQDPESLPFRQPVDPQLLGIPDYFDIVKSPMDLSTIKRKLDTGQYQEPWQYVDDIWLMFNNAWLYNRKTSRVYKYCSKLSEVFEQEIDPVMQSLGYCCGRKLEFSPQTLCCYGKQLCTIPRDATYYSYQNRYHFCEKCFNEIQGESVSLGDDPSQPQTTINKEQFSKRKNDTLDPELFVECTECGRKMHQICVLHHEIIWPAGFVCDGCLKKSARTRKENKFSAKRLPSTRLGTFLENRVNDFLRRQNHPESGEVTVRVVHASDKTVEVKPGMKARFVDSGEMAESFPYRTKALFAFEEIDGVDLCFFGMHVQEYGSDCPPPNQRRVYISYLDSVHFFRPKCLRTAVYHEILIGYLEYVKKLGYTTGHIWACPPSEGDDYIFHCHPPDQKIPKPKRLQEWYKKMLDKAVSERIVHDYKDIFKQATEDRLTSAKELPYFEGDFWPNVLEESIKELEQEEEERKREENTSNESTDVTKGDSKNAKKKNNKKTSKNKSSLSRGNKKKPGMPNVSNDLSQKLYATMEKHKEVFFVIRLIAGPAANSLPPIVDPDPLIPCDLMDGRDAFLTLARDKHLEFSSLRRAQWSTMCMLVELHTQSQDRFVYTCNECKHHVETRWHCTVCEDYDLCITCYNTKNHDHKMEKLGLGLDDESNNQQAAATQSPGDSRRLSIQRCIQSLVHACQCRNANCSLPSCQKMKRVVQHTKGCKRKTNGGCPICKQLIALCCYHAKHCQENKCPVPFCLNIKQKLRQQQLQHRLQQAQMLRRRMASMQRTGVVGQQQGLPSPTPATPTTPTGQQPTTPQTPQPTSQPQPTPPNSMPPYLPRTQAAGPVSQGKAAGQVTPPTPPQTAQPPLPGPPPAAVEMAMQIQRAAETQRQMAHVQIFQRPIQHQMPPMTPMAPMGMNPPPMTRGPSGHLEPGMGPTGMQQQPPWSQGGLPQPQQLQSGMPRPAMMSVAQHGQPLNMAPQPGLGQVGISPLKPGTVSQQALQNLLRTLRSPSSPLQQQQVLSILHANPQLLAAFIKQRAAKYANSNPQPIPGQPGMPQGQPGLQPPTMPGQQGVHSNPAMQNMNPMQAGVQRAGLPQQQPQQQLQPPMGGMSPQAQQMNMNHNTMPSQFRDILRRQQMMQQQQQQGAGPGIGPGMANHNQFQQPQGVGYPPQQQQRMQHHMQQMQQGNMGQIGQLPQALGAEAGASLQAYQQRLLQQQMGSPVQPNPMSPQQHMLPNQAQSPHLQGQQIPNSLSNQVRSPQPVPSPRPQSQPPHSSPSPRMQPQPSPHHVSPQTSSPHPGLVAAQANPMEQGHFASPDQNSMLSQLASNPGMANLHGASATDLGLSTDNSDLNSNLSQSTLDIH

With `COc1ccc(CCc2nc3cc(-c4c(C)noc4C)ccc3n2C[C@H](C)N2CCOCC2)cc1Cl` as the molecule, how does the Activity [1] read?
The Activity was 0.1.

What about the Activity [2] of the same molecule?
Its Activity is -0.04.

What about the Activity [3] of the same molecule?
The Activity was 0.08.

What about the Activity [4] of the same molecule?
Its Activity is -0.01.

What about the Activity [5] of the same molecule?
Its Activity is -0.02.

Which results are given for `CCCc1cc(C)[nH]c(=O)c1CNC(=O)c1cc(-c2ccnc(N3CCN(C)CC3)c2)cc2c1cnn2C(C)C`?
Activity (SUM-159-PT [6]): inactive; Activity (SUM-159-PT [7]): inactive

What does the source list for `Nc1ncnc2c1nnn2[C@@H]1O[C@H](CO)[C@@H](O)[C@H]1O`?
Activity [8]: -0.11; Activity [9]: -0.01; Activity [10]: 0.12; Activity [11]: -0.02; Activity [12]: -0.01

Which Activity [13] does the source give for `CCN(CC)CCCC(C)Nc1ccnc2cc(Cl)ccc12` (configuration not stated) [CHLOROQUINE] here?
The Activity was -0.02.

And the Activity (SUM149PT)?
Its Activity is -0.01.

And the Activity (SUM-159-PT [14])?
Its Activity is 0.04.

And the Activity [15]?
Its Activity is -0.02.

And the Activity (MDA-MB-436)?
Its Activity is -0.06.

What does the source list for `CC(C)C[C@H](NC(=O)[C@H](CCc1ccccc1)NC(=O)CN1CCOCC1)C(=O)N[C@@H](Cc1ccccc1)C(=O)N[C@@H](CC(C)C)C(=O)[C@@]1(C)CO1` [CARFILZOMIB]?
Activity (Proteasome [16]): -0.03; Activity (Proteasome [17]): -0.08; Activity (Proteasome [18]): -0.08; Activity (Proteasome [19]): -0.09; Activity (Proteasome [20]): 0.01

With `CCC(=O)N1CCOc2c(cc(-c3ccc(OC)c(OC)c3)cc2OC[C@H]2CCCN(C)C2)C1` as the molecule, how does the Activity [1] read?
Its Activity is 0.1.

And the Activity [2]?
Its Activity is 0.14.

What about the Activity [3] of the same molecule?
Its Activity is 0.22.

And the Activity [4]?
Its Activity is 0.01.

And the Activity [5]?
Its Activity is 0.02.
